Source: ChEMBL document CHEMBL1149098, “Design, synthesis, and evaluation of novel thienopyrrolizinones as antitubulin agents” (J Med Chem, 2004)
Values belong to the compound of their own block, whether it stands above or below them.

Assays:
L1210 [1] = test: In vitro antiproliferative activity against L1210 cell line, activity expressed as growth inhibition; format: functional; conditions: Mus musculus
How it was run: (§1)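 MTT proliferation assay. Adherent cells trypsinized and seeded at densities keeping controls in exponential growth. Drug exposure for four doubling times, at most 7 days. MTT (5 mg/mL stock) added for 4 h at 37 °C, formazan dissolved in DMSO, OD read at 540 nm. % growth from treated/control OD, tri- or hexaplicates averaged against log concentration. GI50 from linear regression on the linear zone.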

L1210 [2] = test: Compound was tested for percentage of L1210 cells accumulated in the G2 + M + 8N phase of the cell cycle at 50 uM; format: functional, Mus musculus
How it was run: (§2)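 Flow cytometry of L1210 cells (2.5×10^5/mL) exposed to drug for 21 h (about two doubling times). Cells fixed in 70% ethanol, washed twice in PBS, then 30 min in PBS with 100 µg/mL RNAse and 25 µg/mL propidium iodide. 10 000 cells counted per sample. Reported as % of cells in G2 + M + 8N.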

Mus musculus [3] = test: In vivo anticancer activity against an ip P388 murine model after intravenous administration of 50 mg/kg compound; format: functional
How it was run: (§3)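 Female B6D2F1 mice, 4–6 weeks old, 20–22 g, inoculated ip with 10^6 P388 leukemia cells. Single ip or iv injection on day 1 at the listed dose (range 25–400 mg/kg). BCNU run as internal reference. Median survival of treated versus control mice gives T/C (%). Activity threshold set at T/C 125%.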

Mus musculus [4] = test: In vivo anticancer activity against an ip P388 murine model after intraperitoneal administration of 25 mg/kg compound; format: functional; how it was run: as §3
Mus musculus [5] = test: In vivo anticancer activity against an ip P388 murine model after intravenous administration of 400 mg/kg compound; format: functional; how it was run: as §3
Mus musculus [6] = test: In vivo anticancer activity against an ip P388 murine model after intravenous administration of 25 mg/kg compound; format: functional; how it was run: as §3
Mus musculus [7] = test: In vivo anticancer activity against an ip P388 murine model after intraperitoneal administration of 400 mg/kg compound; format: functional; how it was run: as §3
Mus musculus [8] = test: In vivo anticancer activity against an ip P388 murine model after intraperitoneal administration of 200 mg/kg compound; format: functional; how it was run: as §3
Mus musculus [9] = test: In vivo anticancer activity against an ip P388 murine model after intraperitoneal administration of 100 mg/kg compound; format: functional; how it was run: as §3
Mus musculus [10] = test: In vivo anticancer activity against an ip P388 murine model after intraperitoneal administration of 50 mg/kg compound; format: functional; how it was run: as §3
Mus musculus [11] = test: In vivo anticancer activity against an ip P388 murine model after intravenous administration of 100 mg/kg compound; format: functional; how it was run: as §3
Tubulin = Tubulin (Bos taurus, UniProt Q6B856+Q862L2+Q862F3); test: Inhibitory concentration against calf tubulin polymerization; format: protein assay
How it was run: (§4)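 Calf brain tubulin purified by three assembly–disassembly cycles, about 2–3 mg/mL in 0.1 M MES, 0.5 mM MgCl2, 2 mM EGTA, 1 mM GTP, pH 6.6. Assembly followed continuously by turbidimetry at 37 °C. IC50 is the concentration halving the maximum assembly rate of drug-free tubulin. Deoxypodophyllotoxin measured the same day as reference.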

Mus musculus [12] = test: In vivo anticancer activity against an ip P388 murine model after intravenous administration of 200 mg/kg compound; format: functional; how it was run: as §3
LS174T = test: In vitro antiproliferative activity against LS174T cell line; format: functional, Mus musculus; conditions: Homo sapiens; how it was run: as §1
L1210 [13] = test: In vitro antiproliferative activity against L1210 cell line; format: functional; conditions: Mus musculus; how it was run: as §1
[14] = Inhibitory concentration against calf microtubule polymerization; format: functional, Bos taurus; how it was run: as §4
B16 = test: In vitro antiproliferative activity against B16 cell line; format: functional; conditions: Mus musculus; how it was run: as §1
OVCAR-3 = test: In vitro antiproliferative activity against OVCAR-3 cell line; format: functional, Mus musculus; conditions: Homo sapiens; how it was run: as §1
A549 = test: In vitro antiproliferative activity against A549 cell line; format: functional, Mus musculus; conditions: Homo sapiens; how it was run: as §1
HT-29 = test: In vitro antiproliferative activity against HT-29 cell line; format: functional, Mus musculus; conditions: Homo sapiens; how it was run: as §1
DU-145 = test: In vitro antiproliferative activity against DU145 cell line; format: functional, Mus musculus; conditions: Homo sapiens; how it was run: as §1
P388 = test: In vitro antiproliferative activity against P388 cell line; format: functional; conditions: Mus musculus; how it was run: as §1
L1210 [15] = test: Compound was tested for percentage of L1210 cells accumulated in the G2 + M + 8N phase of the cell cycle at 0.5 uM; format: functional, Mus musculus; how it was run: as §2
A2780 = test: In vitro antiproliferative activity against A2780 cell line; format: functional, Mus musculus; conditions: Homo sapiens; how it was run: as §1
KB = test: In vitro antiproliferative activity against KBA1 cell line; format: functional, Mus musculus; conditions: Homo sapiens; how it was run: as §1
MDA-N = test: Cytotoxicity against human breast MDA-N cell line; format: functional
PC-3 = test: Cytotoxicity against human prostate PC-3 cell line; format: functional
M14 [16] = test: Cytotoxicity against human melanoma M-14 cell line from the NCI 60 tumoral cell line panel; format: functional
CCRF-CEM = test: Cytotoxicity against human leukemia CCRF-CEM cell line; format: functional
RXF 393 = test: Cytotoxicity against human renal XF-393 cell line; format: functional
NCI-H522 = test: Cytotoxicity against human NSCL NCI-H522 cell line; format: functional
SW-620 = test: Cytotoxicity against human colon SW-620 cell line; format: functional
M14 [17] = test: Cytotoxicity against human melanoma M-14 cell line; format: functional
Homo sapiens [18] = test: Compound was evaluated for anticancer activity in the hollow fiber assay, activity expressed as sc score; format: functional
How it was run: (§5)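 Mouse hollow-fiber model: PVDF fibres holding 12 human tumour cell lines implanted ip and sc. Drug in 10% DMSO in saline/Tween-80, given ip once daily for four doses at each of two dose levels, triplicate. Fibres collected the day after the last dose for viable cell mass. Each ≥50% reduction versus vehicle controls scores 2, summed per site.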

Homo sapiens [19] = organism: Homo sapiens; test: Compound was evaluated for anticancer activity in the hollow fiber assay, activity expressed as total score; format: functional; how it was run: as §5
Homo sapiens [20] = test: Compound was evaluated for anticancer activity in the hollow fiber assay, activity expressed as ip score; format: functional; how it was run: as §5

SMILES: COc1ccc(-c2cccc3c2-n2cccc2C3=O)cc1OC
GI50 (L1210 [1]): 72.2 µM

SMILES: O=C1c2scc(-c3cccc(O)c3)c2-n2cccc21
GI50 (L1210 [1]): 29 µM

SMILES: COc1ccc(-c2csc3c2-n2cccc2C3=O)c(OC)c1OC
GI50 (L1210 [1]): 36.4 µM

SMILES: COc1ccccc1-c1csc2c1-n1cccc1C2=O
Cells (L1210 [2]): 75%
GI50 (L1210 [1]): 18.9 µM

SMILES: O=C1c2cccc(-c3ccco3)c2-n2cccc21
GI50 (L1210 [1]): 27.6 µM

SMILES: COc1ccc(-c2csc3nc(O)c4cccn4c23)cc1OC
GI50 (L1210 [1]): > 100 µM

SMILES: COc1ccc(-c2coc3c2-n2cccc2C3=O)cc1OC
GI50 (L1210 [1]): 24.2 µM

SMILES: Cc1csc2c1-n1cccc1C2=O
GI50 (L1210 [1]): > 100 µM

SMILES: COc1ccc(-c2csc3c2-n2cccc2/C3=N/O)cc1
GI50 (L1210 [1]): 34.3 µM

SMILES: COc1ccc(C2CC(=O)c3cccn32)cc1O (stereo unspecified)
GI50 (L1210 [1]): 25 µM

SMILES: O=C1c2scc(-c3ccc(Cl)cc3)c2-n2cccc21
GI50 (MDA-N): 7.94 µM
GI50 (PC-3): 100 µM
GI50 (M14 [16]): 50.1 µM
GI50 (CCRF-CEM): 100 µM
GI50 (RXF 393): 100 µM
GI50 (NCI-H522): 3.16 µM
GI50 (SW-620): 100 µM

SMILES: CCCOc1ccc(-c2csc3c2-n2cccc2C3=O)cc1
GI50 (L1210 [1]): 28.1 µM

SMILES: O=C1c2sccc2-n2cccc21
GI50 (L1210 [1]): 85 µM

SMILES: O=C1c2scc(-c3ccccc3)c2-n2cccc21
GI50 (MDA-N): 15.8 µM
GI50 (M14 [17]): 20 µM
GI50 (PC-3): 12.6 µM
GI50 (CCRF-CEM): 20 µM
GI50 (RXF 393): 12.6 µM
GI50 (NCI-H522): 12.6 µM
GI50 (SW-620): 15.8 µM

SMILES: CC(C)Oc1ccc(-c2csc3c2-n2cccc2C3=O)cc1
GI50 (L1210 [1]): 12.2 µM

SMILES: O=C1c2scc(-c3ccc(F)cc3)c2-n2cccc21
GI50 (MDA-N): 7.94 µM
GI50 (M14 [17]): 31.6 µM
GI50 (PC-3): 31.6 µM
GI50 (CCRF-CEM): 31.6 µM
GI50 (RXF 393): 25.1 µM
GI50 (NCI-H522): 15.8 µM
GI50 (SW-620): 25.1 µM

SMILES: O=C1c2cccc(-c3cccs3)c2-n2cccc21
GI50 (L1210 [1]): 71.9 µM

SMILES: CCCCOc1ccc(-c2csc3c2-n2cccc2C3=O)cc1
GI50 (L1210 [1]): 29.6 µM

SMILES: COc1cc(-c2csc3c2-n2cccc2C3=O)ccc1OCc1ccccc1
GI50 (L1210 [1]): 24.1 µM

SMILES: O=C1c2scc(-c3ccc(O)cc3)c2-n2cccc21
GI50 (L1210 [1]): 30.1 µM

Continued by falling GI50 (L1210 [1]), values first:

GI50 (L1210 [1]): 12 µM
SMILES: O=C1c2scc(-c3ccc(O)c(O)c3O)c2-n2cccc21

GI50 (L1210 [1]): 11.8 µM
SMILES: COc1ccc(-c2c[nH]c3c2-n2cccc2C3=O)cc1OC

GI50 (L1210 [1]): 11.7 µM
IC50 (Tubulin): 19 µM
SMILES: COc1ccc(-c2csc3c2-n2cccc2C3=O)cc1OC

GI50 (L1210 [1]): 9.4 µM
SMILES: COc1ccc(-c2cc3c(s2)C(=O)c2cccn2-3)cc1

GI50 (L1210 [1]): 8.8 µM
SMILES: Oc1ccc(-c2csc3nc(O)c4cccn4c23)cc1O

GI50 (L1210 [1]): 8 µM
SMILES: COc1cc(-c2csc3c2-n2cccc2C3=O)ccc1O

GI50 (L1210 [1]): 5.4 µM
SMILES: COc1ccc(-c2csc3c2-n2cccc2C3=O)cc1OCc1ccccc1

GI50 (L1210 [1]): 5.2 µM
SMILES: COc1cccc(-c2csc3c2-n2cccc2C3=O)c1

GI50 (L1210 [1]): 4.9 µM
SMILES: COc1ccc(-c2csc3c2-n2cccc2C3O)cc1 (stereo unspecified)

GI50 (L1210 [1]): 4.2 µM
SMILES: O=C1c2scc(-c3ccc4c(c3)OCO4)c2-n2cccc21

GI50 (L1210 [1]): 3.9 µM
SMILES: COc1ccc(-c2csc3c2-n2cccc2/C3=N/OCCCN(C)C)cc1

GI50 (L1210 [1]): 3.7 µM
SMILES: O=C1c2scc(-c3ccccc3O)c2-n2cccc21

GI50 (L1210 [1]): 3 µM
SMILES: COc1ccc(-c2cccc3c2-n2cccc2C3=O)cc1

GI50 (L1210 [1]): 0.43 µM
SMILES: CCOc1ccc(-c2csc3c2-n2cccc2C3=O)cc1

GI50 (L1210 [1]): 0.28 µM
IC50 (Tubulin): 21 µM
SMILES: O=C1c2scc(-c3ccc(O)c(O)c3)c2-n2cccc21
T/C (Mus musculus [3]): 101%
T/C (Mus musculus [4]): 111%
T/C (Mus musculus [5]): 21%
T/C (Mus musculus [6]): 95%
T/C (Mus musculus [7]): 149%
T/C (Mus musculus [8]): 133%
T/C (Mus musculus [9]): 134%
T/C (Mus musculus [10]): 118%
T/C (Mus musculus [11]): 105%
T/C (Mus musculus [12]): 103%

GI50 (L1210 [1]): 0.19 µM
SMILES: COc1ccc(-c2csc3c2-n2cccc2C3=O)cc1
GI50 (MDA-N): 0.0126 µM
GI50 (M14 [17]): 0.0316 µM
Activity (Homo sapiens [18]): 0
GI50 (PC-3): 0.0398 µM
GI50 (CCRF-CEM): 0.0316 µM
GI50 (RXF 393): 0.0631 µM
Activity (Homo sapiens [19]): 16
Activity (Homo sapiens [20]): 16
GI50 (NCI-H522): 0.0158 µM
GI50 (SW-620): 0.0251 µM

GI50 (L1210 [13]): 0.015 µM
IC50 [14]: 2.9 µM
GI50 (B16): 0.023 µM
GI50 (OVCAR-3): 0.031 µM
GI50 (L1210 [1]): 0.015 µM
GI50 (A549): 0.045 µM
GI50 (HT-29): 0.713 µM
GI50 (DU-145): 0.043 µM
GI50 (P388): 0.021 µM
IC50 (Tubulin): 2.9 µM
GI50 (A2780): 0.04 µM
GI50 (KB): 0.015 µM
SMILES: COc1ccc(-c2csc3c2-n2cccc2C3=O)cc1O
GI50 (LS174T): 0.887 µM
T/C (Mus musculus [3]): 104%
T/C (Mus musculus [4]): 108%
T/C (Mus musculus [5]): 19%
T/C (Mus musculus [6]): 102%
T/C (Mus musculus [7]): 121%
T/C (Mus musculus [8]): 117%
T/C (Mus musculus [9]): 121%
T/C (Mus musculus [10]): 116%
T/C (Mus musculus [11]): 102%
Cells (L1210 [15]): 86%
T/C (Mus musculus [12]): 103%
